Measured values: ChEMBL document CHEMBL3763127, “Design, synthesis and biological evaluation of novel asperphenamate derivatives” (Eur J Med Chem, 2016)
Activity calls are given as the source filed them. The rule behind the calls is not given here.

Experiments:
[1] = system: Bel-7402; experiment: Induction of autophagy in human Bel7402 cells assessed as autophagic cell formation at 20 uM after 72 hrs by MDC staining-based flow cytometric analysis (reference value: 3.94%); format: functional
[2] = system: MCF7; experiment: Induction of cell cycle arrest in human MCF7 cells assessed as accumulation at G2/M phase at 10 uM after 48 hrs by PI staining-based flow cytometric analysis (reference value: 19.85%); format: functional
[3] = system: MCF7; experiment: Induction of cell cycle arrest in human MCF7 cells assessed as accumulation at S phase at 10 uM after 48 hrs by PI staining-based flow cytometric analysis (reference value: 27.09%); format: functional
[4] = system: HeLa; experiment: Induction of cell cycle arrest in human HeLa cells assessed as accumulation at G0/G1 phase at 20 uM after 48 hrs by PI staining-based flow cytometric analysis (reference value: 45.70%); format: functional
[5] = system: Bel-7402; experiment: Induction of autophagy in human Bel7402 cells assessed as autophagic cell formation at 40 uM after 72 hrs by MDC staining-based flow cytometric analysis (reference value: 3.94%); format: functional
[6] = system: MCF7; experiment: Induction of cell cycle arrest in human MCF7 cells assessed as accumulation at G0/G1 phase at 10 uM after 24 hrs by PI staining-based flow cytometric analysis (reference value: 50.76%); format: functional
[7] = system: MCF7; experiment: Induction of cell cycle arrest in human MCF7 cells assessed as accumulation at G0/G1 phase at 10 uM after 48 hrs by PI staining-based flow cytometric analysis (reference value: 50.76%); format: functional
[8] = system: MCF7; experiment: Induction of autophagy in human MCF7 cells assessed as increase in LC3-2 level at 5 to 10 uM after 48 hrs by Western blot analysis; format: functional, cell-based
In short: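 Cells were treated with or without compound for 48 h: MCF-7 at 5 and 10 µM, HeLa and BEL-7402 at 20 and 40 µM. Total protein (10 µg) in SDS sample buffer (pH 6.8) was run on 8–15% SDS-PAGE and transferred to PVDF. LC3-I/LC3-II were probed with HRP secondary antibody and ECL detection. The assay was repeated at least three times.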

[9] = system: MCF7; experiment: Induction of cell cycle arrest in human MCF7 cells assessed as accumulation at G2/M phase at 10 uM after 72 hrs by PI staining-based flow cytometric analysis (reference value: 19.85%); format: functional
[10] = system: Bel-7402; experiment: Induction of apoptosis in human Bel7402 cells assessed as accumulation at subG1 phase at 20 uM after 72 hrs by PI staining-based flow cytometric analysis (reference value: 2.87%); format: functional
[11] = system: MCF7; experiment: Induction of autophagy in human MCF7 cells at 5 uM after 72 hrs by MDC staining-based flow cytometric analysis (reference value: 2.54%); format: functional
[12] = system: MCF7; experiment: Induction of autophagy in human MCF7 cells assessed as increase in autophagosome formation at 5 and 10 uM after 72 hrs by AO staining-based fluorescence microscopic analysis; format: functional, cell-based
In short: (§1)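 Cells in RPMI 1640/10% FBS were exposed to compound or 0.1% DMSO for 72 h: MCF-7 at 5 and 10 µM, HeLa and BEL-7402 at 20 and 40 µM. They were incubated with […] acridine orange for 15 min, washed with PBS, and acidic vesicles were imaged by inverted fluorescence microscopy.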

[13] = system: MCF7; experiment: Induction of cell cycle arrest in human MCF7 cells assessed as accumulation at G0/G1 phase at 10 uM after 72 hrs by PI staining-based flow cytometric analysis (reference value: 50.76%); format: functional
[14] = system: HeLa; experiment: Induction of apoptosis in human HeLa cells assessed as accumulation at subG1 phase at 20 uM after 72 hrs by PI staining-based flow cytometric analysis (reference value: 2.89%); format: functional
[15] = system: Bel-7402; experiment: Induction of cell cycle arrest in human Bel7402 cells assessed as accumulation at S phase at 20 uM after 48 hrs by PI staining-based flow cytometric analysis (reference value: 25.01%); format: functional
[16] = system: Bel-7402; experiment: Induction of apoptosis in human Bel7402 cells assessed as accumulation at subG1 phase at 20 uM after 48 hrs by PI staining-based flow cytometric analysis (reference value: 2.87%); format: functional
[17] = system: Bel-7402; experiment: Induction of cell cycle arrest in human Bel7402 cells assessed as accumulation at G2/M phase at 20 uM after 48 hrs by PI staining-based flow cytometric analysis (reference value: 22.26%); format: functional
[18] = system: HeLa; experiment: Induction of autophagy in human HeLa cells assessed as increase in autophagosome formation at 20 and 40 uM after 72 hrs by AO staining-based fluorescence microscopic analysis; format: functional, cell-based; in short: as §1
[19] = system: Bel-7402; experiment: Induction of cell cycle arrest in human Bel7402 cells assessed as accumulation at S phase at 20 uM after 72 hrs by PI staining-based flow cytometric analysis (reference value: 25.01%); format: functional
[20] = system: HeLa; experiment: Induction of cell cycle arrest in human HeLa cells assessed as accumulation at G0/G1 phase at 20 uM after 72 hrs by PI staining-based flow cytometric analysis (reference value: 45.70%); format: functional
[21] = system: HeLa; experiment: Induction of autophagy in human HeLa cells assessed as autophagic cell formation at 40 uM after 72 hrs by MDC staining-based flow cytometric analysis (reference value: 1.92%); format: functional
[22] = system: MCF7; experiment: Induction of cell cycle arrest in human MCF7 cells assessed as accumulation at S phase at 10 uM after 72 hrs by PI staining-based flow cytometric analysis (reference value: 27.09%); format: functional
[23] = system: MCF7; experiment: Induction of apoptosis in human MCF7 cells assessed as accumulation at subG1 phase at 10 uM after 48 hrs by PI staining-based flow cytometric analysis (reference value: 2.98%); format: functional
[24] = system: Bel-7402; experiment: Induction of autophagy in human Bel7402 cells assessed as increase in autophagosome formation at 20 and 40 uM after 72 hrs by AO staining-based fluorescence microscopic analysis; format: functional, cell-based; in short: as §1
[25] = system: MCF7; experiment: Induction of autophagy in human MCF7 cells assessed as increase in autophagosome formation at 5 and 10 uM after 72 hrs by MDC staining-based fluorescence microscopic analysis; format: functional, cell-based
[26] = system: HeLa; experiment: Cytotoxicity against human HeLa cells after 3 days by MTT assay; format: functional, cell-based; settings: 72 h
In short: (§2)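 MCF-7, HeLa and BEL-7402 cells were grown in RPMI 1640 with 10% heat-inactivated FBS, 1 mM glutamine and penicillin/streptomycin at 37 °C under 5% CO2. They were exposed to compound for 3 days, then read by MTT at 570 nm. Viability was taken as treated/control absorbance, and IC50 was derived from it. Values are mean SD of three independent experiments.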

[27] = system: HeLa; experiment: Induction of cell cycle arrest in human HeLa cells assessed as accumulation at S phase at 20 uM after 48 hrs by PI staining-based flow cytometric analysis (reference value: 24.17%); format: functional
[28] = system: HeLa; experiment: Induction of cell cycle arrest in human HeLa cells assessed as accumulation at G2/M phase at 20 uM after 48 hrs by PI staining-based flow cytometric analysis (reference value: 25.44%); format: functional
[29] = system: MCF7; experiment: Cytotoxicity against human MCF7 cells after 3 days by MTT assay; format: functional, cell-based; settings: MCF7, 72 h; in short: as §2
[30] = Potency index, ratio of IC50 for cisplatin to IC50 for test compound for cytotoxicity against human Bel7402 cells; format: functional, Bel-7402

For `Cc1ccc(S(=O)(=O)N[C@H](Cc2ccccc2)C(=O)OC[C@H](Cc2ccccc2)NC(=O)c2ccccc2)cc1`, the Activity [1] was 23.66%, the Activity [2] was 20.05% and the Activity [3] was 28.07%. For the same compound, the Activity [4] was 50.15%, the Activity [5] was 48.25% and the Activity [6] was 52.57%. The Activity [7] was 48.81%, the Activity [8] was “Active” and the Activity [9] was 20.07%. For the same compound, the Activity [10] was 3.78%, the Activity [11] was 40.31% and the Activity [12] was “Active”. For the same compound, the Activity [13] was 48.05%, the Activity [14] was 2.43% and the Activity [15] was 26.01%. For the same compound, the Activity [16] was 3.01%, the Activity [17] was 22.8% and the Activity [18] was “Active”. For the same compound, the Activity [19] was 26.88%, the Activity [20] was 48.1% and the Activity [21] was 49.37%. For the same compound, the Activity [22] was 28.08%, the Activity [23] was 3.22% and the Activity [24] was “Active”. For the same compound, the Activity [25] was “Active”, the IC50 [26] was 16.8 µM and the Activity [27] was 25.4%. The Activity [28] was 22.18%, the IC50 [29] was 5.87 µM and the “Ratio IC50” value [30] was 1.6.
